Measurements of several laboratories.
Each line is one published result; the experiments were not run side by side.
Target: NT-3 growth factor receptor (NTRK3, Homo sapiens, UniProt Q16288)

Structure (SMILES)	read-out	mode	technique	tested at	endpoint	value
O=C1Nc2ccc(Cl)cc2C1=Cc1cc(Cl)c(O)c(Cl)c1	cell-free assay	–	–	0.5 µM	remaining signal	44.8%
O=C(Nc1cccc(C(=O)Nc2ccc3[nH]ncc3c2)c1)Nc1ccccc1C(F)(F)F	enzyme activity	inhibitor	FRET	1 µM	inhibition	23.7%
Cc1sc(C(=O)NC2COC2)cc1-n1cc(NC(=O)Nc2c(F)cccc2Cl)cn1	enzyme activity	inhibitor	–	10 µM	remaining activity	86%
O=C(Nc1ccc2[nH]ncc2c1)c1cccc(NC(=S)Nc2ccc(F)cc2F)c1	enzyme activity	inhibitor	FRET	1 µM	inhibition	12.5%
CC(C)(C)c1nc2c(s1)c1nc(N)ncc1c1ccc(NS(=O)(=O)c3c(F)cccc3F)c(F)c12	enzyme activity	inhibitor	radiometric	1 µM	remaining activity	82%
N#CC1(c2ccccn2)CCN(Cc2cc(C(=O)N3CCCC3)c(=O)n3ccccc23)CC1	cell-free assay	–	competition with immobilised ligand	1 µM	remaining binding	100%
Cc1ccc(NC(=O)c2ccc(C)c(C(F)(F)F)c2)cc1C#Cc1nn(C2CCC(O)CC2)c2ncnc(N)c12 (stereo not shown)	cell-free assay	–	–	10 µM	remaining signal	17%
Cc1c[nH]c2nccc(Oc3c(F)cc(Nc4cc(Cl)nc(N)n4)cc3F)c12	cell-free assay	–	competition with immobilised ligand	0.1 µM	remaining binding	86%
O=C1NC(=O)c2cc(Nc3ccc(F)cc3)c(Nc3ccc(F)cc3)cc21	cell-free assay	–	–	0.5 µM	remaining signal	95.6%
O=C(Nc1ccc(F)cc1)Nc1cccc(C(=O)Nc2ccc3[nH]ncc3c2)c1	enzyme activity	inhibitor	FRET	1 µM	inhibition	13%
Nc1ncnc2occ(-c3ccc(NC(=O)Nc4cc(C(F)(F)F)ccc4F)cc3)c12	cell-free assay	–	–	20 µM	remaining signal	0.25%
COCCOc1nc(-c2ccc(Cl)nc2)nc2c1CN(C(=O)c1ncn3ccccc13)CC2	cell-free assay	–	competition with immobilised ligand	0.1 µM	remaining binding	100%
O=C(Nc1cccc(C(=O)Nc2ccc3[nH]ncc3c2)c1)Nc1cccc(C(F)(F)F)c1	enzyme activity	inhibitor	FRET	1 µM	inhibition	26.6%
CN(C(=O)c1ccccc1)c1cc(N(C)c2ccc3c(c2)CCc2ccc(C(=O)NCCN4CCOCC4)cc2C3=O)ccc1F	cell-free assay	–	competition with immobilised ligand	1 µM	remaining binding	90%
N#CCCc1ccc2c(c1)-c1[nH]c3ccc([N+](=O)[O-])cc3c1CC(=O)N2	cell-free assay	–	–	0.5 µM	remaining signal	61.2%
O=C(O)[C@H]1[C@H](Cn2nnc3ccccc3c2=O)CC[C@@H]1C(=O)c1ccc(OCCC2CCOCC2)cc1	cell-free assay	–	competition with immobilised ligand	1 µM	remaining binding	82%
Cc1ccc(C(=O)Nc2ccc(CN3CCN(C)CC3)c(C(F)(F)F)c2)cc1C#Cc1cnc2cccnn12	cell-free assay	–	–	23.5 nM	remaining signal	26%
O=C(Nc1cccc(Cl)c1)Nc1cccc(C(=O)Nc2ccc3[nH]ncc3c2)c1	enzyme activity	inhibitor	FRET	1 µM	inhibition	19.7%
Cc1ccc(C(=O)NCc2ccsc2)cc1C#Cc1cn(C(C)C)c2ncnc(N)c12	enzyme activity	inhibitor	–	1 µM	activity vs control	29%
O=C(Nc1ccc2[nH]ncc2c1)c1cccc(NC(=S)Nc2cc(C(F)(F)F)cc(C(F)(F)F)c2)c1	enzyme activity	inhibitor	FRET	1 µM	inhibition	11.8%
CCCCN(CCCC)C(=O)CN1C[C@H](c2cc(OC)c3c(c2)OCO3)[C@@H](C(=O)O)[C@@H]1CC(C)(C)CCC	cell-free assay	–	competition with immobilised ligand	1 µM	remaining binding	50.5%
CN1CCN(c2ccc(C(=O)Nc3n[nH]c4ccc(Cc5cc(F)cc(F)c5)cc34)c(NC3CCOCC3)c2)CC1	enzyme activity	inhibitor	FRET	1 µM	inhibition	99.8%
O=C(NC[C@@H]1[C@H]2CN(C(=O)OCc3cc(C(F)(F)F)cc(C(F)(F)F)c3)C[C@@H]12)c1ccc2[nH]nnc2c1	cell-free assay	–	competition with immobilised ligand	1 µM	remaining binding	91%
O=C(Nc1cccc(F)c1)Nc1cccc(C(=O)Nc2ccc3[nH]ncc3c2)c1	enzyme activity	inhibitor	FRET	1 µM	inhibition	17%
C[C@@H]1CCN(C(=O)CC#N)C[C@@H]1N(C)c1ncnc2[nH]ccc12	cell-free assay	–	–	0.5 µM	remaining signal	90%
